Drawing on ChEMBL document CHEMBL1143918, “Novel coumarin glycoside and phenethyl vanillate from Notopterygium forbesii and their binding affinities for opioid and dopamine receptors” (Bioorg Med Chem, 2008), this text covers Ki and Activity for 3 compounds.

Assay type in all cases: cell-based
One assay concerns the target Mu-type opioid receptor (Rattus norvegicus, UniProt P33535). As to the kind of experiment: Displacement of [3H]diprenorphine from rat mu opioid receptor expressed in CHO cells. Put shortly: (§1)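 Competitive inhibition of [3H]diprenorphine binding to human KOR, rat MOR or mouse DOR stably expressed in CHO cells. Compounds screened at 10 μM; those displacing >50% were tested over a concentration range and Ki calculated from competitive inhibition curves.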

For assay [1], the target named is Delta-type opioid receptor (Mus musculus, UniProt P32300). The assay is described as follows: Displacement of [3H]diprenorphine from mouse delta opioid receptor expressed in CHO cells. Put shortly:
as §1

Assay [2] has as its target Kappa-type opioid receptor (Homo sapiens, UniProt P41145). The assay is described as follows: Displacement of [3H]diprenorphine from human kappa opioid receptor expressed in CHO cells. Put shortly:
as §1

A further assay addresses D(1A) dopamine receptor (Rattus norvegicus, UniProt P18901). The assay is described as follows: Displacement of [3H]SCH-23390 from rat HA-tagged D1 dopamine receptor expressed in CHO cells. Put shortly: (§2)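 Membranes from CHO cells stably expressing HA-tagged rat D1 receptor; cells grown in DMEM/F12 with 10% fetal calf serum and hygromycin B at 37°C, 5% CO2. Binding: 0.2 nM [3H]SCH23390 in 50 mM Tris-HCl, 1 mM EGTA, pH 7.4, room temperature, 1 h, duplicate. Fluphenazine (10 μM) defined nonspecific binding. Screened at 10 μM; compounds displacing >50% taken to Ki from competition curves.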

In assay [3] the target is D(1A) dopamine receptor (Rattus norvegicus) (UniProt P18901). The assay is described as follows: Displacement of [3H]SCH-23390 from rat HA-tagged D1 dopamine receptor expressed in CHO cells at 10 uM. Put shortly: as §2
D(1A) dopamine receptor (Rattus norvegicus), sequence (P18901 whole entry): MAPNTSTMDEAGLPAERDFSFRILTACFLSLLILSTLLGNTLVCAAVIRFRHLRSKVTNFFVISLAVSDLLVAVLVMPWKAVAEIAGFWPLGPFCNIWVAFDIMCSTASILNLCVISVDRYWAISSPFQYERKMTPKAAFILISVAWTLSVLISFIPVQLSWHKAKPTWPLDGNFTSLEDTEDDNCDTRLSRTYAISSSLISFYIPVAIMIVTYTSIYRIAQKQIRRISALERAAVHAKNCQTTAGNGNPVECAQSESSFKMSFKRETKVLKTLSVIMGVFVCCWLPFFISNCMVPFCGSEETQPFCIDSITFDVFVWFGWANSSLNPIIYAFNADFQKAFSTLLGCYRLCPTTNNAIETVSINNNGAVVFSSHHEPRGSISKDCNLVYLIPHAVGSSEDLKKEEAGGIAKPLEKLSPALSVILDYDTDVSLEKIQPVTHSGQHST

Delta-type opioid receptor, sequence (P32300 whole entry): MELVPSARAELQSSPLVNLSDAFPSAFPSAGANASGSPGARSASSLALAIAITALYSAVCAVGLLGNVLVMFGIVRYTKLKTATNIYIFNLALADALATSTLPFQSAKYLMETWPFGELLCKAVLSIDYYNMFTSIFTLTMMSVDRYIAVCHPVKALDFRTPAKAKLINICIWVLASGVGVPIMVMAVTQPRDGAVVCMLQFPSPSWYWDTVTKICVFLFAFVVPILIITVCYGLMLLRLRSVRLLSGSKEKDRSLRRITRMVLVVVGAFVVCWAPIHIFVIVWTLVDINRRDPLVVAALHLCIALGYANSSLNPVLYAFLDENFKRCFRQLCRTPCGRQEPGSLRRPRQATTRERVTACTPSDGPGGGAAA
Mu-type opioid receptor, sequence (P33535 whole entry): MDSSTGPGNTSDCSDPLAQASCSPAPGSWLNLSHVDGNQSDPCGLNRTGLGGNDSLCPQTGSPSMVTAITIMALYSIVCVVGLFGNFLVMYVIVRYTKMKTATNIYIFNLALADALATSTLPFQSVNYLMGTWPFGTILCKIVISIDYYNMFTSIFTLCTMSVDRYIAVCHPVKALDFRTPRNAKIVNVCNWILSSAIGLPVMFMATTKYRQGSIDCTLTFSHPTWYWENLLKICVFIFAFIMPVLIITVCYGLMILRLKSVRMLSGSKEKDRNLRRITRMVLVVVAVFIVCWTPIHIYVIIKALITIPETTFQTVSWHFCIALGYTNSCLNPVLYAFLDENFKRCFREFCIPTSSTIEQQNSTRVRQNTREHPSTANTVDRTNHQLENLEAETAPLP
Kappa-type opioid receptor, sequence (P41145 whole entry): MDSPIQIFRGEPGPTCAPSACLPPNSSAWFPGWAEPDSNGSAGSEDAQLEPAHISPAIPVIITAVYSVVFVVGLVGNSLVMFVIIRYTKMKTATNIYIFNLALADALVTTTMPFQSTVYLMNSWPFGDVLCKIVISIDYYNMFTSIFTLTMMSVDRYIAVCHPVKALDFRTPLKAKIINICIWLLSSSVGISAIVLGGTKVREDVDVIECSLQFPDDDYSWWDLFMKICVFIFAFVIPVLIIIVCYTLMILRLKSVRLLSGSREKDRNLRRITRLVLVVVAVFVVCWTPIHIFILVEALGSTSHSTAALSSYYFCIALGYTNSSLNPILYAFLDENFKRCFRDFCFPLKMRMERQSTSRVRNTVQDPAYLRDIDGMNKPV
D(1A) dopamine receptor, sequence (P18901 whole entry): as the sequence (P18901 whole entry) above

`CC(C)=CC(O)C/C(C)=C/COc1ccc2ccc(=O)oc2c1` (centres undefined) [ANISOCOUMARIN H]: the Ki at Mu-type opioid receptor was above 10 µM; in assay [1], above 10 µM; in assay [2] it was 2.6 µM; on D(1A) dopamine receptor, above 10 µM.
Turning to `C=C[C@@H](O)C#CC#C[C@@H](O)/C=C\CCCCCCC` [FALCARINDIOL], the inhibitory constant (Ki) was determined as 1.13 µM at Mu-type opioid receptor, 1.1 µM in assay [1], 2.51 µM in assay [2] and 0.192 µM at D(1A) dopamine receptor. Moreover, in assay [3], the Activity was above 50%.
The matching figures for `CC(C)=CC(O)C/C(C)=C/COc1c2ccoc2cc2oc(=O)ccc12` (centres undefined) [NOTOPTEROL]: above 10 µM, above 10 µM, above 10 µM, 1.42 µM and above 50%.
